# A selection: hits, their analogues and other compounds. The true share with any hit is near 1.8%.
# M5 PAM: human M5 muscarinic receptor positive allosteric modulators, primary screen, CHO-K1 cells, Fluo-8 calcium fluorescence; activation, % at 3 µM; CHO-K1 hM5, ACh EC20 PAM; 0% = ACh EC20, 100% = ACh EC100; Muscarinic acetylcholine receptor M5 (Homo sapiens), P08912; 0.3% of 360,000 active;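 active means activation above the run cutoff, the mean activation of all test compounds plus 3 SD, cut at about 18% in these data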
#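 system = human M5 receptor in CHO-K1 cells | compound = one concentration, 3 µM final (nominal) | schedule = Post-acetylcholine fluorescence recording 140 s | signal = Fluo-8 calcium dye fluorescence, kinetic read | benchmarks = low control EC20 acetylcholine (0%), high control EC100 acetylcholine (100%) | repeats = singlicate, one well per test compound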
# CHRM4 PAM: human M4 muscarinic receptor positive allosteric modulators, primary screen, CHO-K1 cells, Fluo-8 calcium fluorescence. activation, % at 3 µM. AID 624126, 2012. CHO-K1 hM4/Gqi5, ACh EC20; 0% = ACh EC20, 100% = maximal ACh. Muscarinic acetylcholine receptor M4 (Homo sapiens), P08173. 0.4% of 360,000 active;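 active means activation above its plate's cutoff, the mean activation of sample wells plus 3 SD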
# Target sequence (P08173 whole entry, looked up): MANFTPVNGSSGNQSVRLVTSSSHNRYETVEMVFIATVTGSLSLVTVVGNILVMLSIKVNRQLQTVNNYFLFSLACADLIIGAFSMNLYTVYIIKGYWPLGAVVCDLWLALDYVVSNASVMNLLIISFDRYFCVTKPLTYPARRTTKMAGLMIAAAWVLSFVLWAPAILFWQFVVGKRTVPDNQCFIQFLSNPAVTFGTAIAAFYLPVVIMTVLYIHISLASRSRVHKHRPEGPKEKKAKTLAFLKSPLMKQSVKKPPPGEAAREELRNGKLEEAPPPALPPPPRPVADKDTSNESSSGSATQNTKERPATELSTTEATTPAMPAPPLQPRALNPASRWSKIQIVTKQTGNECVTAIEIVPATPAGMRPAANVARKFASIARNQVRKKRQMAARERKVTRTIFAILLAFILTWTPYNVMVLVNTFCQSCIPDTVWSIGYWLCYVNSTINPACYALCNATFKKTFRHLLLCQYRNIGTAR
# M4 ag: human M4 muscarinic receptor agonists, primary screen, CHO-K1 cells, Fluo-8 calcium fluorescence; CHO-K1 hM4/Gqi5; vehicle 0%, full acetylcholine response 100%; activation, % at 3 µM; 0.14% of 360,000 active;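 active means activation above the run mean over all test wells plus 3 SD, cut at about 32% in these data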;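 further: peak over basal fluorescence ratio per well then scaled between controls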
# CHRM5 antagonist: human M5 muscarinic receptor antagonists, primary screen, CHO cells, Fluo-8 calcium fluorescence. Muscarinic acetylcholine receptor M5 (Homo sapiens), P08912. CHO-hM5 cells, ACh EC80. inhibition, % at 3 µM. 0.59% of 360,000 active;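 active means inhibition above a per-plate cutoff, the mean of that plate's test compounds plus 3 SD, cut at about 27% in these data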
# CHRM5 agonist: human M5 muscarinic receptor agonists, primary screen, CHO-K1 cells, Fluo-8 calcium fluorescence | Muscarinic acetylcholine receptor M5 (Homo sapiens), P08912 | CHO-K1 hM5 cells; 0% DMSO wells, 100% maximal acetylcholine response | activation, % at 3 µM | 0.19% of 360,000 active;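 active means activation above the run's mean over test compounds plus 3 SD, cut at about 23% in these data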;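 further: signal is peak over basal fluorescence ratio across the kinetic read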
# M4 antag: human M4 muscarinic receptor antagonists, primary screen, CHO cells, Fluo-8 calcium fluorescence; 0.73% of 360,000 active; Muscarinic acetylcholine receptor M4 (Homo sapiens), P08173; inhibition, % at 3 µM; CHO-hM4 cells, ACh EC80;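 active means inhibition above its plate's cutoff, the mean inhibition of sample wells plus 3 SD, cut at about 27% in these data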
# Hits are given with their value; . = inactive.
SMILES,M5 PAM,CHRM4 PAM,M4 ag,CHRM5 antagonist,CHRM5 agonist,M4 antag
O=C(CCc1ccccc1)NC(NC(=S)Nc1ccc(Br)cc1)C(Cl)(Cl)Cl (stereo not given),.,.,.,.,.,.
O=C(O)CCN1C(=O)C2C3C=CC(C3)C2C1=O (stereo not given),.,.,.,.,.,.
CC1(c2ccc(OC(F)F)cc2)NC(=O)N(CC(=O)NC2CCCCC2)C1=O (stereo not given),.,.,.,.,.,.
Cc1ccc(S(=O)(=O)N(CC(=O)Nc2cccnc2)c2ccccc2C)cc1,.,.,.,.,.,.
COc1ccc(NC2CCCN(C(=O)CN3CCOC3=O)C2)cc1 (stereo not given),.,.,.,.,.,.
Nc1ncnc2c1ncn2[C@@H]1O[C@H](CCC(=O)NCc2ccccc2)[C@@H](O)[C@H]1O,.,.,.,.,.,.
Cc1ccc(C(=O)N2CCN(c3ccc(N4CCOCC4)nn3)CC2)cc1C,.,18.2,.,.,.,.
CCOC(=O)c1c(NC(=S)NC(C)=O)sc(C)c1C,18,32,.,.,.,.
C=C1CC2C(CCC3(C)C2CCC3(O)C(C)=O)C2(C)CCC(=O)C=C12 (stereo not given),.,.,.,.,.,.
CC(C)CC(NS(=O)(=O)OCC(Cl)(Cl)Cl)c1ccccc1 (stereo not given),.,.,.,.,.,29.9
CCCCNc1c2c3c(cccc3n(C)c1=O)C(=O)c1ccccc1-2,.,.,176,71,140,77
CCOc1ccc(N(CC(=O)NC2CC3CCC2C3)S(=O)(=O)c2ccc(C)cc2)cc1 (stereo not given),.,22.5,.,.,.,.
COc1ccc2c(c1)[nH]c1c(N3CCSCC3)ncnc12,.,.,.,.,.,.
COC(=O)c1cc(NC(=S)NCc2ccc(Cl)cc2)cc(C(=O)OC)c1,.,.,.,29.0,.,.
FC(F)Sc1ccc(NC(=S)NC2CCCC2)cc1,.,.,.,.,.,.
Cc1ccc(C)c(-n2sc3ccc(F)cc3c2=O)c1,.,.,33,.,.,.
O=C(CCCc1c[nH]c2ccccc12)NCCc1c[nH]c2ccccc12,.,.,.,.,.,.
CC1(C(=O)Nc2ccc3c(c2)OCCO3)CCN1C(=O)Cc1ccc(-c2ccccc2)cc1 (stereo not given),.,.,.,30,.,.
Brc1ccc(-c2nnc3c4ccccc4nc(N4CCOCC4)n23)cc1,.,40.0,.,.,.,.
CCOC(=O)C1=NOC2(C1)C(=O)Nc1ccc(OC)cc12 (stereo not given),.,.,.,.,.,.
CN(Cc1ccc(OC(F)F)cc1)C(=O)c1cccc(S(=O)(=O)N2CCN(c3ccccc3)CC2)c1,.,.,.,28.8,.,38.9
CC(/C=N/n1c(-c2ccc(Cl)cc2)n[nH]c1=S)=C\c1ccco1,.,.,.,.,.,.
COC(=O)c1c(NC(=O)COC(=O)c2ccc(Cl)nc2)sc(C)c1C,.,.,.,.,.,.
O=C1CCCN1CCCNc1nc(NCc2cccs2)nc2ccsc12,.,.,96,.,41,53
N#Cc1cccc(NC(=O)COc2ccc(-n3ccnc3)cc2)c1,.,.,.,40,.,.
SMILES,M5 PAM,CHRM4 PAM,M4 ag,CHRM5 antagonist,CHRM5 agonist,M4 antag
CC(C)(C)c1nnc2sc(SCC(=O)N3CCCCC3)nn2c1=O,.,.,.,.,.,.
O=C1c2ccccc2C(c2nnnn2Cc2ccccc2)N1Cc1ccc2c(c1)OCO2 (stereo not given),.,.,.,.,.,.
COc1cccc(/C=N/NC(=O)C(=O)N2CCCCCC2)c1OC,.,.,.,.,.,.
Cc1ccccc1NS(=O)(=O)c1cc(OCC(N)=O)c(C)cc1Cl,.,.,.,.,.,.
CC1C(=O)N(Cc2cn(Cc3ccco3)nn2)CCS(=O)(=O)N1Cc1ccc(-c2ccc(F)cc2)cc1 (stereo not given),.,.,.,.,.,.
COc1ccc(S(=O)(=O)NCC2CCCN(C(=O)CCC(F)(F)F)C2)cc1 (stereo not given),38.6,.,.,.,.,.
COCCNc1nc(NCc2cccs2)nc2ccsc12,.,.,159,81,96,92
O=S(=O)(c1ccc(Cl)nc1)N(Cc1ccccc1)Cc1ccccc1,.,.,.,.,.,33.1
O=C(O)c1ccc(N/N=C/c2ccc(-c3cccc(Cl)c3)o2)cc1,.,.,.,.,.,.
CCOC(=O)C1CCCN(C(=O)COc2ccccc2O)C1 (stereo not given),.,.,.,.,49.5,.
COc1ccc(CNCC(O)(c2ccccc2)c2ccc(Cl)cc2)cc1 (stereo not given),.,.,.,.,.,28.2
COc1ccccc1C(=O)N/C(=C\c1cn(S(=O)(=O)N(C)C)c2ccccc12)C(=O)N1CCN(C)CC1,.,.,.,.,.,.
CCN(CC)S(=O)(=O)c1cc(NC(=O)CSCc2c(C)noc2C)ccc1C,.,.,.,.,.,.
Cc1cc(C(=O)CN2C(=O)NC(C)(c3ccccc3)C2=O)c(C)n1CC1CCCO1 (stereo not given),.,.,.,.,.,27.1
COc1cc(NC(=O)Nc2nc(C(N)CCc3ccccc3)cs2)cc(OC)c1OC (stereo not given),.,.,.,.,.,.
COc1ccc2c(/C=N/NS(=O)(=O)c3ccc(C)cc3)c[nH]c2c1,.,.,.,.,.,.
CCCCn1c(N)c(N(CCC(C)C)C(=O)c2cc(Cl)nc3ccccc23)c(=O)[nH]c1=O,26,.,.,.,.,.
Cc1ccc(N2CCN(C(=O)C(=O)c3cccc(Br)c3)CC2)cc1,.,.,.,.,.,.
CC(=O)Nc1nc2cc3c(cc2s1)OCO3,.,.,.,.,38.4,.
O=C(NCCCN1CCOCC1)c1ccc2c(=O)n(Cc3cccc(Br)c3)c(=S)[nH]c2c1,.,.,.,.,.,.
N#C/C(=C/c1ccc(N2CCOCC2)o1)c1ccc(Br)cc1,.,.,.,.,.,36

# Source: PubChem (The Scripps Research Institute Molecular Screening Center)
